Results published in ChEMBL document CHEMBL2384929, “Synthesis and biological evaluation of fluoro analogues of antimitotic phenstatin” (Bioorg Med Chem, 2013).

Key:
MDA-MB-468 = assay: Cytotoxicity against human MDA-MB-468 cells assessed as growth inhibition at 10 uM after 48 hrs by SRB assay; format: functional; conditions: MDA-MB-468, 48 h, read-out: GI
How it was run: (§1)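 Single-dose NCI 60-cell screen at 10 µM with 48 h exposure and sulforhodamine B read-out. Values are percentage growth per cell line. A summary ratio counts cell lines with 0–50% growth over all cell lines tested.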

NCI/ADR-RES = assay: Cytotoxicity against human NCI/ADR-RES cells assessed as growth inhibition at 10 uM after 48 hrs by SRB assay; format: functional; conditions: read-out: GI; how it was run: as §1
PC-3 = assay: Cytotoxicity against human PC3 cells assessed as growth inhibition at 10 uM after 48 hrs by SRB assay; format: functional; conditions: PC-3, 48 h, read-out: GI; how it was run: as §1
UO-31 = assay: Cytotoxicity against human UO31 cells assessed as growth inhibition at 10 uM after 48 hrs by SRB assay; format: functional; conditions: UO-31, 48 h, read-out: GI; how it was run: as §1
UACC-257 = assay: Cytotoxicity against human UACC257 cells assessed as growth inhibition at 10 uM after 48 hrs by SRB assay; format: functional; conditions: UACC-257, 48 h, read-out: GI; how it was run: as §1
SW-620 = assay: Cytotoxicity against human SW620 cells assessed as growth inhibition at 10 uM after 48 hrs by SRB assay; format: functional; conditions: SW-620, 48 h, read-out: GI; how it was run: as §1
HCC 2998 = assay: Cytotoxicity against human HCC2998 cells assessed as growth inhibition at 10 uM after 48 hrs by SRB assay; format: functional; conditions: HCC 2998, 48 h, read-out: GI; how it was run: as §1
KM12 = assay: Cytotoxicity against human KM12 cells assessed as growth inhibition at 10 uM after 48 hrs by SRB assay; format: functional; conditions: KM12, 48 h, read-out: GI; how it was run: as §1
SNB-75 = assay: Cytotoxicity against human SNB75 cells assessed as growth inhibition at 10 uM after 48 hrs by SRB assay; format: functional; conditions: SNB-75, 48 h, read-out: GI; how it was run: as §1
HOP-62 = assay: Cytotoxicity against human HOP62 cells assessed as growth inhibition at 10 uM after 48 hrs by SRB assay; format: functional; conditions: HOP-62, 48 h, read-out: GI; how it was run: as §1
NCI-H522 = assay: Cytotoxicity against human NCI-H522 cells assessed as growth inhibition at 10 uM after 48 hrs by SRB assay; format: functional; conditions: NCI-H522, 48 h, read-out: GI; how it was run: as §1
SR = assay: Cytotoxicity against human SR cells assessed as growth inhibition at 10 uM after 48 hrs by SRB assay; format: functional; conditions: read-out: GI; how it was run: as §1
Ovis aries = organism: Ovis aries; assay: Inhibition of sheep brain tubulin assembly at 100 uM by DAPI staining-based fluorescence assay
How it was run: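 Tubulin from sheep brain, purified by two assembly–disassembly cycles, at about 2–3 mg/mL in 0.1 M MES, 0.5 mM MgCl2, 1 mM EGTA, 1 mM GTP, pH 6.6. Assembly followed by DAPI fluorescence at 37 °C. Single-point inhibition tested at 100 µM. IC50 is the concentration halving the assembly rate relative to no compound, mean of two experiments, with reference inhibitors run the same day.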

inhibition (Ovis aries): 39%
SMILES: COc1ccc(C(=O)c2cc(F)c(F)c(OC)c2F)c(OC)c1NC(C)=O
inhibition of growth at 10 µM (MDA-MB-468): 81%
inhibition of growth at 10 µM (NCI/ADR-RES): 55%
inhibition of growth at 10 µM (PC-3): 27%
inhibition of growth at 10 µM (UO-31): 30%
inhibition of growth at 10 µM (UACC-257): 21%
inhibition of growth at 10 µM (SW-620): 37%
inhibition of growth at 10 µM (HCC 2998): 31%
inhibition of growth at 10 µM (KM12): 57%
inhibition of growth at 10 µM (SNB-75): 44%
inhibition of growth at 10 µM (HOP-62): 30%
inhibition of growth at 10 µM (NCI-H522): 83%
inhibition of growth at 10 µM (SR): 49%
